Measurements of several laboratories.
Lines come from different studies, so protocols differ.
Target: Serine/threonine-protein kinase BRSK1 (BRSK1, Homo sapiens, UniProt Q8TDC3)
One construct used (Q8TDC3 1-778): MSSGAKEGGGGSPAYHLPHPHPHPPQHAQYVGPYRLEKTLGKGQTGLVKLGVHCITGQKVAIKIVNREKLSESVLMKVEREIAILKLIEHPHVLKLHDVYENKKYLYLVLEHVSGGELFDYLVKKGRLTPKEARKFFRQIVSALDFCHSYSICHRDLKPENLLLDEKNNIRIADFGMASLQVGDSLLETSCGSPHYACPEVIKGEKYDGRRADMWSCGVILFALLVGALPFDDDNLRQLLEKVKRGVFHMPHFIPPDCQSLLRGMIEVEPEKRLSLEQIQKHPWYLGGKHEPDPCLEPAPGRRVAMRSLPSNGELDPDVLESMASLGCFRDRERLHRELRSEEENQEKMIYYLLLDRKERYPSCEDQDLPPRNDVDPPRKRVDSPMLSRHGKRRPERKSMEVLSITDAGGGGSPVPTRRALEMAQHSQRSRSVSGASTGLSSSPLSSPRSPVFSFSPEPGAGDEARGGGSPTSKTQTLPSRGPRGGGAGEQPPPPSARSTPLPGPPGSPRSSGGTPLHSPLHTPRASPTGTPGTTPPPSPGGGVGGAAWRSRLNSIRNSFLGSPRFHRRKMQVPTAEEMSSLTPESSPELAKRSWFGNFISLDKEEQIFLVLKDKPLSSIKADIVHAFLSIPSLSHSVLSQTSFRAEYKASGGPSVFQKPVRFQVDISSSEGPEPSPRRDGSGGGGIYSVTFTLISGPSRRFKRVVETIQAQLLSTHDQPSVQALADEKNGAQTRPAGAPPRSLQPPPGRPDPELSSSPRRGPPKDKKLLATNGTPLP

| SMILES | observed | method | tested at | remaining binding [%] |
| --- | --- | --- | --- | --- |
| CN(c1nccc(-c2cnn3ncccc23)n1)C1CC1 | binding |  | 1 µM | 100 |
| O=C(c1ccc(Nc2ncc(Cl)c(-c3ccc(Cl)s3)n2)cc1)N1CCC(N2CCCC2)CC1 | binding | competition with immobilised ligand | 1 µM | 57 |
| O=C(Nc1c[nH]nc1C(=O)NC1CCNCC1)c1cc(F)cc(F)c1 | binding | competition with immobilised ligand | 1 µM | 89 |
| N#CC1(c2ccccn2)CCN(Cc2cc(C(=O)N3CCCC3)c(=O)n3ccccc23)CC1 | cell-free assay | competition with immobilised ligand | 1 µM | 87 |
| COc1ncc2cc3ccccc3nc2c1C#N | cell-free assay | competition with immobilised ligand | 5 µM | 89 |
| CC1CCCN1c1nccc(-c2cnn3ncccc23)n1 (stereo not shown) | binding |  | 1 µM | 95 |
| c1cncc(-c2cccc(Nc3nccc(NC4CCCCC4)n3)c2)c1 | binding | competition with immobilised ligand | 10 µM | 84 |
| O=C(c1ccc(Nc2nccc(-c3cc4ccccc4s3)n2)cc1)N1CCC(N2CCCC2)CC1 | binding | competition with immobilised ligand | 1 µM | 61 |
| CC(C)CC(=O)N1CCc2nc(-c3ccc(Br)cc3)nc(N(C)Cc3ccccc3)c2C1 | cell-free assay | competition with immobilised ligand | 0.1 µM | 100 |
| FC(F)(F)Oc1cccc(-c2cnc3ccc(-c4ccncc4)nn23)c1 | cell-free assay | competition with immobilised ligand | 5 µM | 85 |
| COc1ccnn2ncc(-c3ccnc(N(C)C)n3)c12 | binding |  | 1 µM | 98 |
| C[C@@H](c1ccc(-n2cnc3c(N)ncnc32)cc1)N1CCc2nn(C)c(Cc3ccccc3)c2C1=O | binding | competition with immobilised ligand | 0.1 µM | 93 |
| C[C@@H]1CCN(c2nccc(-c3cnn4ncccc34)n2)C1 | binding |  | 1 µM | 93 |
| COc1cnc(Nc2cccc(S(N)(=O)=O)c2)nc1N1CCN(c2ccccc2)C(=O)C1 | binding | competition with immobilised ligand | 1 µM | 100 |
| Cc1c[nH]c2nccc(Oc3c(F)cc(Nc4cc(Cl)nc(N)n4)cc3F)c12 | cell-free assay | competition with immobilised ligand | 0.1 µM | 96 |
| CN(CCCC(F)(F)F)c1nccc(-c2cnn3ncccc23)n1 | binding |  | 1 µM | 100 |
| CS(=O)(=O)c1cc(C2(NC(=O)c3cncc4c3cnn4-c3ccc(F)cc3)CC2)ccn1 | cell-free assay | competition with immobilised ligand | 1 µM | 74 |
| F[C@@H]1CCN(c2nccc(-c3cnn4ncccc34)n2)C1 | binding |  | 1 µM | 100 |
| Cc1c(NC(=O)c2cc(C(N)=O)nc3cc(F)ccc23)c(C(F)(F)F)nn1Cc1ccc(C#N)cc1 | cell-free assay | competition with immobilised ligand | 1 µM | 100 |
| O=C(NCCCN1CCOCC1)c1ccc(Nc2ncc(Cl)c(-c3ccc(Cl)s3)n2)cc1 | binding | competition with immobilised ligand | 1 µM | 75 |
| CN(C)c1nccc(-c2cnc3ncccn23)n1 | binding |  | 1 µM | 100 |
| COc1ccc2c(c1)O[C@H](c1ccc(OC)c(OC)c1)C[C@@H]2NC(=O)C1(c2ccc3c(c2)OC(F)(F)O3)CC1 | cell-free assay | competition with immobilised ligand | 1 µM | 100 |
